Test results as given in PMC6520168 (ACS chemical neuroscience, 2019).
Entries after “also recorded” stand apart in the source; their conditions may differ. Read-outs that look alike come from different tables or passages of the source.

Assays:
MOR [1] = target: T1, MOR (Mus musculus, UniProt P42866); conditions: 24 h pretreatment; values previously published; cited from earlier work
MOR [2] = target: T1, MOR; type: cell-based; conditions: 24 h pretreatment
MOR in rat thalamus = conditions: cited from earlier work
MOR in mouse thalamus = MOR in mouse thalamus (Mus musculus, UniProt P42866); assay: [35S]-GTPγS functional assay in mouse thalamus membranes; type: biochemical
human NOP receptor = human NOP receptor (Homo sapiens, UniProt P41146); assay: [3H]nociceptin NOP receptor binding assay; conditions: 3 μM test ligand
How it was run: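 Membranes came from CHO cells stably expressing human NOP receptor (~5 pmol/mg protein), lysed hypotonically in Tris/EDTA/PMSF (pH 7.4). Binding used 20 μg protein with 0.2 nM [3H]nociceptin in 50 mM Tris-HCl, 0.1% BSA, pH 7.4, with or without 3 μM test compound. Percent inhibition = 100% − (binding with compound − nonspecific)/(total − nonspecific) × 100%.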

hMOR = hMOR (Homo sapiens, UniProt P35372); assay: Ca2+ flux assay in Gαqi5 transfected hMOR-CHO cells; type: cell-based; conditions: agonism study
mice = conditions: cited from earlier work
μ opioid receptor (MOR) = μ opioid receptor (MOR) (Mus musculus, UniProt P42866); assay: [35S]-GTPγS functional assay in mMOR-CHO cell membranes; type: biochemical
κ opioid receptor (KOR) = κ opioid receptor (KOR) (Mus musculus, UniProt P33534); assay: [35S]-GTPγS functional assay in mKOR-CHO cells; type: biochemical
morphine-pelleted mice = assay: Withdrawal assay in chronic morphine-pelleted mice; type: in vivo, mouse
DOR = conditions: read-out: DOR Ki; cited from earlier work
δ opioid receptor (DOR) = δ opioid receptor (DOR) (Mus musculus, UniProt P32300); assay: [35S]-GTPγS functional assay in mDOR-CHO cells; type: biochemical
MOR [3] = target: T1, MOR; type: cell-based
[4] = 1 mg/kg s.c., morphine-pelleted mice
[5] = 50 mg/kg s.c., morphine-pelleted mice

Sequence of μ opioid receptor (MOR) (P42866 whole entry): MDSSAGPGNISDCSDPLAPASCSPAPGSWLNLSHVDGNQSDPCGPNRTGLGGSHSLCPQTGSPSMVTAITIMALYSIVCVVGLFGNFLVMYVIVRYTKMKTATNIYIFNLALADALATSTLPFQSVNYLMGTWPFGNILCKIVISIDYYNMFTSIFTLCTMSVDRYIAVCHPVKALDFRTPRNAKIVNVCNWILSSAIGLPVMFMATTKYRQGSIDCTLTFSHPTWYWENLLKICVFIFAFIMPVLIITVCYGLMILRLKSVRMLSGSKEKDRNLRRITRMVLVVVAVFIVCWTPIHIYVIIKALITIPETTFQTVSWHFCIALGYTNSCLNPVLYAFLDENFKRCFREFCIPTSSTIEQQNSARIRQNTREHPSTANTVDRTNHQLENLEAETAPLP
T1 sequence (P42866 whole entry): as above
Sequence of human NOP receptor (P41146 whole entry): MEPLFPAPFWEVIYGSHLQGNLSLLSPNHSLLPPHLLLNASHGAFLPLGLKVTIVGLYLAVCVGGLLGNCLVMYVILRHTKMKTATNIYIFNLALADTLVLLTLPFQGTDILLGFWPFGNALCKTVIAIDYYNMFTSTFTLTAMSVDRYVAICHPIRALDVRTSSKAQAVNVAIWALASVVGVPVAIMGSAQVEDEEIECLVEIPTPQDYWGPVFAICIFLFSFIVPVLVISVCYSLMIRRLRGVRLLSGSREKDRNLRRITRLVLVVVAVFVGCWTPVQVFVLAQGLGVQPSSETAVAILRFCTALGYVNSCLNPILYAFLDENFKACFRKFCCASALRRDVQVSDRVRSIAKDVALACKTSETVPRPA
Sequence of δ opioid receptor (DOR) (P32300 whole entry): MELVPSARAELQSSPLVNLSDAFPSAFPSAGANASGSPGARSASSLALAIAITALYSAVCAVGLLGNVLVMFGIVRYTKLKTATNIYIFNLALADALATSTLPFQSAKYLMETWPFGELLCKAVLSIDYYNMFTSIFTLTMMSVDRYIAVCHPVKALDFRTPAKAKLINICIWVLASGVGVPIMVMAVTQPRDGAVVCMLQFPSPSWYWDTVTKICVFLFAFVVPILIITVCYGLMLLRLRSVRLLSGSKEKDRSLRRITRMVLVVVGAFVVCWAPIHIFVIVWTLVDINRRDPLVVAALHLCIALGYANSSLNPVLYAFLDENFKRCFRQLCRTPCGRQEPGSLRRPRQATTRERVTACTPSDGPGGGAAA
Sequence of κ opioid receptor (KOR) (P33534 whole entry): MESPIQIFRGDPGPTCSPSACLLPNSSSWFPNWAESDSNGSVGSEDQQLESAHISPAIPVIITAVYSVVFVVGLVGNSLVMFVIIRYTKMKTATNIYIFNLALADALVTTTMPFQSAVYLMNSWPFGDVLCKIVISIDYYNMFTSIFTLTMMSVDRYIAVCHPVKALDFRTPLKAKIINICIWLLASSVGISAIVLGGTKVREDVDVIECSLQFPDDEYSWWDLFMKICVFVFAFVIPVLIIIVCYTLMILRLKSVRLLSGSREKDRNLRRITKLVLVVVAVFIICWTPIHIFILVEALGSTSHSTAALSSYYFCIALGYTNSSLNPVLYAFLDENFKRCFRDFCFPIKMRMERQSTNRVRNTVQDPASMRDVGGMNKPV
Sequence of hMOR (P35372 whole entry): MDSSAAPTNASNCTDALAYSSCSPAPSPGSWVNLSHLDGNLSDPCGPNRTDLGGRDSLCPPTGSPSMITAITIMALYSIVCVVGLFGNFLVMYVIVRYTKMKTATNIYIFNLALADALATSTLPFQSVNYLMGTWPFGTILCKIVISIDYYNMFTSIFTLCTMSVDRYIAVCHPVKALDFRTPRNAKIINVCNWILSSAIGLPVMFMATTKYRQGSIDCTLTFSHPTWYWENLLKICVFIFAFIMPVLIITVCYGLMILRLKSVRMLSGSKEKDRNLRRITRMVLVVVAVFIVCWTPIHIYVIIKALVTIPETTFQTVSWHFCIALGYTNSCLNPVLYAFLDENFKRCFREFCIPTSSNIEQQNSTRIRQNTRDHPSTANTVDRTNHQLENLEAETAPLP
Sequence of MOR in mouse thalamus (P42866 whole entry): as the sequence (P42866 whole entry) above

C[C@@H](NC(=O)[C@@H](N)Cc1ccc(O)cc1)C(=O)NCC(=O)N(C)[C@@H](Cc1ccccc1)C(=O)NCCO [DAMGO, [D-Ala^2, N-MePhe^4, Gly-ol]-enkephalin, reference compound]
Bmax (pmol/mg) of [3H]naloxone saturation binding after pretreatment (MOR [1]): 1.49 ± 0.12 pmol/mg
Reduction in receptor density (Bmax) (MOR [2]; versus vehicle): ~50%

Oc1ccc2c3c1O[C@H]1[C@@H](O)CC[C@@]4(O)[C@@H](C2)N(CC2CCC2)CC[C@]314 [nalbuphine]
Functional character in the rat thalamus (MOR in rat thalamus): pure antagonists

O=C1CC[C@@]2(O)[C@H]3Cc4ccc(O)c5c4[C@@]2(CCN3CC2CC2)[C@H]1O5 [NTX, naltrexone]
Functional character in the rat thalamus (MOR in rat thalamus): pure antagonists

O=C(N[C@H]1CC[C@@]2(O)[C@H]3Cc4ccc(O)c5c4[C@@]2(CCN3CC2CC2)[C@H]1O5)c1cccc2cc[nH]c12 [NAN, 17-cyclopropylmethyl-3,14β-dihydroxy-4,5α-epoxy-6α-(indole-7-carboxamido)morphinan]
MOR stimulation compared to other ligands (MOR in mouse thalamus): low MOR stimulation that was significantly less than DAMGO and similar to NAQ and nalbuphine
Inhibition of [3H]-nociceptin binding to the NOP receptor (human NOP receptor): did not inhibit binding; also recorded: did not show NOP binding
Agonism in Ca2+ flux assay (hMOR): no apparent agonism
Antinociception in the tail-flick assay (mice): did not produce antinociception
Antagonism of the antinociceptive activity of morphine (mice; mice, warm water tail immersion assay): almost completely antagonized
Effect on the DAMGO Emax value (μ opioid receptor (MOR); 5 nM coincubation, mMOR-CHO cells and thalamus): did not have any effect on the DAMGO Emax value
MOR stimulation compared to other ligands (μ opioid receptor (MOR); mMOR-CHO cells): low MOR stimulation that was significantly less than DAMGO and similar to NAQ and nalbuphine
Emax (μ opioid receptor (MOR); read-out: Emax (% DAMGO)): 25.5 ± 1.58%
Bmax (pmol/mg) of [3H]naloxone saturation binding after pretreatment (MOR [2]; 1 μM): 3.92 ± 0.20 pmol/mg
EC50 (κ opioid receptor (KOR); KOR EC50 (nM), mKOR-CHO): 17.8 ± 3.24 nM
Emax (κ opioid receptor (KOR); read-out: KOR Emax (% max of U50,488H), mKOR-CHO, relative to 5 μM U50,488H): ~74%
Escape jumps versus 1 mg/kg NTX (morphine-pelleted mice; [4]): significantly less
Wet-dog shakes versus 1 mg/kg NTX (morphine-pelleted mice; [4]): significantly less
Escape jumps versus 1 mg/kg NTX (morphine-pelleted mice; 10 mg/kg s.c., morphine-pelleted mice): not significantly different
Escape jumps versus 1 mg/kg NTX (morphine-pelleted mice; [5]): not significantly different
Paw tremors versus 1 mg/kg NTX (morphine-pelleted mice; [5]): significantly less
Wet-dog shakes versus 1 mg/kg NTX (morphine-pelleted mice; [5]): significantly less
Withdrawal signs in placebo-pelleted mice (morphine-pelleted mice; 50 mg/kg s.c., placebo-pelleted mice, 20 min observation): did not induce any significant withdrawal signs
Ki (DOR): 13.7 ± 1.39 nM
EC50 (δ opioid receptor (DOR); DOR EC50 (nM), mDOR-CHO): 22.8 ± 3.95 nM
Emax (δ opioid receptor (DOR); read-out: DOR Emax (% max of SNC80), mDOR-CHO, relative to 5 μM SNC80): ~27%

O=C(N[C@H]1CC[C@@]2(O)[C@H]3Cc4ccc(O)c5c4[C@@]2(CCN3CC2CC2)[C@H]1O5)c1cc2ccccc2cn1 [NAQ, 17-cyclopropyl-methyl-3,14β-dihydroxy-4,5α-epoxy-6α-(isoquinoline-3-carboxamido)morphinan]
Bmax (pmol/mg) of [3H]naloxone saturation binding after pretreatment (MOR [1]): 3.75 ± 0.34 pmol/mg
Apparent increase in [3H]naloxone KD value after treatment (MOR [2]; versus vehicle): 3.5–4 fold
Change of DAMGO EC50 value after ligand pretreatment (desensitization) (MOR [3]): did not produce a significant change
